Measured values published in ChEMBL document CHEMBL1150419, “Structure-activity relationships of a peptide inhibitor of the human FcRn:human IgG interaction” (Bioorg Med Chem, 2008).
pIC50, pKd: −log10 of the molar value.

Experiments:
[1] = target: T1, IgG receptor FcRn large subunit p51 (Homo sapiens, UniProt P55899); test: Inhibition of human IgG binding to soluble human FcRn by ELISA
Outline: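 Biotinylated soluble human FcRn immobilized on neutravidin plates, incubated with hIgG (3 nM, constant) and peptide at varying concentrations for 2 h at 37 °C. After washing, bound hIgG detected with peroxidase-conjugated hIgG-specific Fab fragments.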

[2] = target: T1, IgG receptor FcRn large subunit p51; test: Binding affinity to human FcRn at pH 6 by surface plasmon resonance assay
Outline: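 Soluble human FcRn coupled to the dextran surface of a CM5 chip; peptide dilutions flowed over the chip. The equilibrium response at each dilution was plotted against concentration and fitted to a steady-state affinity model to give Kd.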

T1 sequence (P55899 whole entry, the tested form may be a part): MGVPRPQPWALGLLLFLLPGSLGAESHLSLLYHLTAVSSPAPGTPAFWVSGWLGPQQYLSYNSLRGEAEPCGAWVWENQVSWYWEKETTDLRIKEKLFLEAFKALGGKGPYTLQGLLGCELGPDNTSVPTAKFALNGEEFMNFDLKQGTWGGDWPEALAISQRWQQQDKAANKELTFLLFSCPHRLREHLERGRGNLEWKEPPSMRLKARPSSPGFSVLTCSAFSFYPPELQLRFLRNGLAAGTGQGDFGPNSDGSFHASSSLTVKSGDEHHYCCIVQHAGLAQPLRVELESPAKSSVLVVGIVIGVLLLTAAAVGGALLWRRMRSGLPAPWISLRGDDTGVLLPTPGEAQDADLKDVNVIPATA

Compound	pIC50 [1]	pKd [2]
CC(C)C[C@H](NC(=O)CNC(=O)CNC(=O)[C@@H]1Cc2ccccc2CN1C(=O)[C@H](Cc1cnc[nH]1)NC(=O)CNC(=O)[C@@H](NC(=O)[C@@H](NC(=O)[C@H](Cc1ccccc1)NC(=O)[C@H](CCCNC(=N)N)NC(=O)[C@@H](N)CCC(N)=O)C(C)(C)S)[C@@H](C)O)C(=O)N[C@@H](Cc1ccc(O)cc1)C(=O)N1CCC[C@H]1C(=O)N[C@@H](CS)C(=O)N[C@@H](CC(N)=O)C(=O)NCC(=O)N1CCC[C@H]1C(=O)O	< 3.90	< 3.60
CC(C)C[C@H](NC(=O)CNC(=O)CNC(=O)[C@H](Cc1ccccc1)NC(=O)[C@H](C)NC(=O)CNC(=O)[C@@H](NC(=O)[C@H](CS)NC(=O)[C@H](Cc1ccccc1)NC(=O)[C@H](CCCNC(=N)N)NC(=O)[C@@H](N)CCC(N)=O)[C@@H](C)O)C(=O)N[C@@H](Cc1ccc(O)cc1)C(=O)N1CCC[C@H]1C(=O)N[C@@H](CS)C(=O)N[C@@H](CC(N)=O)C(=O)NCC(=O)N1CCC[C@H]1C(=O)O	< 3.90	< 3.60
CC(C)C[C@H](NC(=O)CNC(=O)[C@H](C)NC(=O)[C@H](Cc1ccccc1)NC(=O)[C@H](Cc1cnc[nH]1)NC(=O)CNC(=O)[C@@H](NC(=O)[C@H](CS)NC(=O)[C@H](Cc1ccccc1)NC(=O)[C@H](CCCNC(=N)N)NC(=O)[C@@H](N)CCC(N)=O)[C@@H](C)O)C(=O)N[C@@H](Cc1ccc(O)cc1)C(=O)N1CCC[C@H]1C(=O)N[C@@H](CS)C(=O)N[C@@H](CC(N)=O)C(=O)NCC(=O)N1CCC[C@H]1C(=O)O	< 3.90	3.64
CC(C)C[C@H](NC(=O)[C@@H](CCCN=C(N)N)NC(=O)CNC(=O)[C@H](Cc1ccccc1)NC(=O)[C@H](Cc1cnc[nH]1)NC(=O)CNC(=O)[C@@H](NC(=O)[C@@H](NC(=O)[C@H](Cc1ccccc1)NC(=O)[C@H](CCCN=C(N)N)NC(=O)[C@@H](N)CCC(N)=O)C(C)(C)S)[C@@H](C)O)C(=O)N[C@@H](Cc1ccc(O)cc1)C(=O)N1CCC[C@H]1C(=O)N[C@@H](CS)C(=O)N[C@@H](CC(N)=O)C(=O)NCC(=O)N1CCC[C@H]1C(=O)O	5.09	6.08
Cc1cccc(C[C@H](NC(=O)[C@H](Cc2cnc[nH]2)NC(=O)CNC(=O)[C@@H](NC(=O)[C@@H](NC(=O)[C@H](Cc2ccccc2)NC(=O)[C@H](CCCN=C(N)N)NC(=O)[C@@H](N)CCC(N)=O)C(C)(C)S)[C@@H](C)O)C(=O)NCC(=O)NCC(=O)N[C@@H](CC(C)C)C(=O)N[C@@H](Cc2ccc(O)cc2)C(=O)N2CCC[C@H]2C(=O)N[C@@H](CS)C(=O)N[C@@H](CC(N)=O)C(=O)NCC(=O)N2CCC[C@H]2C(=O)O)c1	5.39	6.17
CC(C)C[C@H](NC(=O)CNC(=O)CNC(=O)[C@H](Cc1ccccc1)NC(=O)[C@H](Cc1cnc[nH]1)NC(=O)CNC(=O)[C@@H](NC(=O)[C@H](CS)NC(=O)[C@H](Cc1ccccc1)NC(=O)[C@H](C)NC(=O)[C@@H](N)CCC(N)=O)[C@@H](C)O)C(=O)N[C@@H](Cc1ccc(O)cc1)C(=O)N1CCC[C@H]1C(=O)N[C@@H](CS)C(=O)N[C@@H](CC(N)=O)C(=O)NCC(=O)N1CCC[C@H]1C(=O)O	4.64	5.11
CC(C)C[C@H](NC(=O)CNC(=O)CNC(=O)[C@H](CCc1ccccc1)NC(=O)[C@H](Cc1cnc[nH]1)NC(=O)CNC(=O)[C@@H](NC(=O)[C@@H](NC(=O)[C@H](Cc1ccccc1)NC(=O)[C@H](CCCNC(=N)N)NC(=O)[C@@H](N)CCC(N)=O)C(C)(C)S)[C@@H](C)O)C(=O)N[C@@H](Cc1ccc(O)cc1)C(=O)N1CCC[C@H]1C(=O)N[C@@H](CS)C(=O)N[C@@H](CC(N)=O)C(=O)NCC(=O)N1CCC[C@H]1C(=O)O	4.10	5.11
CC(C)C[C@H](NC(=O)CNC(=O)C(C)(C)NC(=O)[C@H](Cc1ccccc1)NC(=O)[C@H](Cc1cnc[nH]1)NC(=O)CNC(=O)[C@@H](NC(=O)[C@@H](NC(=O)[C@H](Cc1ccccc1)NC(=O)[C@H](CCCNC(=N)N)NC(=O)[C@@H](N)CCC(N)=O)C(C)(C)S)[C@@H](C)O)C(=O)N[C@@H](Cc1ccc(O)cc1)C(=O)N1CCC[C@H]1C(=O)N[C@@H](CS)C(=O)N[C@@H](CC(N)=O)C(=O)NCC(=O)N1CCC[C@H]1C(=O)O	4.77	5.28
CC(C)C[C@H](NC(=O)CNC(=O)CNC(=O)[C@@H](NC(=O)[C@H](Cc1cnc[nH]1)NC(=O)CNC(=O)[C@@H](NC(=O)[C@@H](NC(=O)[C@H](Cc1ccccc1)NC(=O)[C@H](CCCN=C(N)N)NC(=O)[C@@H](N)CCC(N)=O)C(C)(C)S)[C@@H](C)O)c1ccccc1)C(=O)N[C@@H](Cc1ccc(O)cc1)C(=O)N1CCC[C@H]1C(=O)N[C@@H](CS)C(=O)N[C@@H](CC(N)=O)C(=O)NCC(=O)N1CCC[C@H]1C(=O)O	< 3.90	< 3.60
CC(C)C[C@H](NC(=O)CNC(=O)CNC(=O)[C@H](Cc1ccccc1)NC(=O)[C@H](Cc1cnc[nH]1)NC(=O)[C@H](C)NC(=O)[C@@H](NC(=O)[C@H](CS)NC(=O)[C@H](Cc1ccccc1)NC(=O)[C@H](CCCNC(=N)N)NC(=O)[C@@H](N)CCC(N)=O)[C@@H](C)O)C(=O)N[C@@H](Cc1ccc(O)cc1)C(=O)N1CCC[C@H]1C(=O)N[C@@H](CS)C(=O)N[C@@H](CC(N)=O)C(=O)NCC(=O)N1CCC[C@H]1C(=O)O	< 3.90	< 3.60
CC(C)C[C@H](NC(=O)[C@@H]1CCCN1C(=O)[C@H]1CCCN1C(=O)[C@H](Cc1ccccc1)NC(=O)[C@H](Cc1cnc[nH]1)NC(=O)CNC(=O)[C@@H](NC(=O)[C@@H](NC(=O)[C@H](Cc1ccccc1)NC(=O)[C@H](CCCN=C(N)N)NC(=O)[C@@H](N)CCC(N)=O)C(C)(C)S)[C@@H](C)O)C(=O)N[C@@H](Cc1ccc(O)cc1)C(=O)N1CCC[C@H]1C(=O)N[C@@H](CS)C(=O)N[C@@H](CC(N)=O)C(=O)NCC(=O)N1CCC[C@H]1C(=O)O	< 3.60	< 4.00
CC(C)C[C@H](NC(=O)[C@H]1CCCN1C(=O)[C@@H](Cc1ccccc1)NC(=O)[C@H](Cc1ccccc1)NC(=O)[C@H](Cc1cnc[nH]1)NC(=O)CNC(=O)[C@@H](NC(=O)[C@@H](NC(=O)[C@H](Cc1ccccc1)NC(=O)[C@H](CCCN=C(N)N)NC(=O)[C@@H](N)CCC(N)=O)C(C)(C)S)[C@@H](C)O)C(=O)N[C@@H](Cc1ccc(O)cc1)C(=O)N1CCC[C@H]1C(=O)N[C@@H](CS)C(=O)N[C@@H](CC(N)=O)C(=O)NCC(=O)N1CCC[C@H]1C(=O)O	5.23	6.14

Stronger by pIC50 [1], values ahead:

pIC50 [1]	pKd [2]	Compound
5.43	3.64	CC(C)C[C@H](NC(=O)CNC(=O)CNC(=O)[C@H](Cc1cccc(Cl)c1)NC(=O)[C@H](Cc1cnc[nH]1)NC(=O)CNC(=O)[C@@H](NC(=O)[C@@H](NC(=O)[C@H](Cc1ccccc1)NC(=O)[C@H](CCCNC(=N)N)NC(=O)[C@@H](N)CCC(N)=O)C(C)(C)S)[C@@H](C)O)C(=O)N[C@@H](Cc1ccc(O)cc1)C(=O)N1CCC[C@H]1C(=O)N[C@@H](CS)C(=O)O
5.49	6.64	CC(C)C[C@@H](C(=O)N[C@@H](Cc1ccc(O)cc1)C(=O)N1CCC[C@H]1C(=O)N[C@@H](CS)C(=O)N[C@@H](CC(N)=O)C(=O)NCC(=O)N1CCC[C@H]1C(=O)O)N(C)C(=O)CNC(=O)[C@@H](C)NC(=O)[C@H](Cc1ccccc1)NC(=O)[C@H](Cc1cnc[nH]1)NC(=O)CNC(=O)[C@@H](NC(=O)[C@@H](NC(=O)[C@H](Cc1ccccc1)NC(=O)[C@H](CCCNC(=N)N)NC(=O)[C@@H](N)CCC(N)=O)C(C)(C)S)[C@@H](C)O
5.55	6.29	CC(C)C[C@H](NC(=O)CNC(=O)[C@@H](Cc1ccccc1)NC(=O)[C@H](Cc1ccccc1)NC(=O)[C@H](Cc1cnc[nH]1)NC(=O)CNC(=O)[C@@H](NC(=O)[C@@H](NC(=O)[C@H](Cc1ccccc1)NC(=O)[C@H](CCCNC(=N)N)NC(=O)[C@@H](N)CCC(N)=O)C(C)(C)S)[C@@H](C)O)C(=O)N[C@@H](Cc1ccc(O)cc1)C(=O)N1CCC[C@H]1C(=O)N[C@@H](CS)C(=O)N[C@@H](CC(N)=O)C(=O)NCC(=O)N1CCC[C@H]1C(=O)O
5.62	6.32	CC(C)C[C@H](NC(=O)C(C)(C)NC(=O)CNC(=O)[C@H](Cc1ccccc1)NC(=O)[C@H](Cc1cnc[nH]1)NC(=O)CNC(=O)[C@@H](NC(=O)[C@@H](NC(=O)[C@H](Cc1ccccc1)NC(=O)[C@H](CCCNC(=N)N)NC(=O)[C@@H](N)CCC(N)=O)C(C)(C)S)[C@@H](C)O)C(=O)N[C@@H](Cc1ccc(O)cc1)C(=O)N1CCC[C@H]1C(=O)N[C@@H](CS)C(=O)N[C@@H](CC(N)=O)C(=O)NCC(=O)N1CCC[C@H]1C(=O)O
5.70	6.32	CC(C)C[C@H](NC(=O)[C@@H](C)NC(=O)CNC(=O)[C@H](Cc1ccccc1)NC(=O)[C@H](Cc1cnc[nH]1)NC(=O)CNC(=O)[C@@H](NC(=O)[C@@H](NC(=O)[C@H](Cc1ccccc1)NC(=O)[C@H](CCCN=C(N)N)NC(=O)[C@@H](N)CCC(N)=O)C(C)(C)S)[C@@H](C)O)C(=O)N[C@@H](Cc1ccc(O)cc1)C(=O)N1CCC[C@H]1C(=O)N[C@@H](CS)C(=O)N[C@@H](CC(N)=O)C(=O)NCC(=O)N1CCC[C@H]1C(=O)O
5.89	6.62	CC(C)C[C@@H](C(=O)N[C@@H](Cc1ccc(O)cc1)C(=O)N1CCC[C@H]1C(=O)N[C@@H](CS)C(=O)N[C@@H](CC(N)=O)C(=O)NCC(=O)N1CCC[C@H]1C(=O)O)N(C)C(=O)CNC(=O)[C@@H](Cc1ccccc1)NC(=O)[C@H](Cc1ccccc1)NC(=O)[C@H](Cc1cnc[nH]1)NC(=O)CNC(=O)[C@@H](NC(=O)[C@@H](NC(=O)[C@H](Cc1ccccc1)NC(=O)[C@H](CCCNC(=N)N)NC(=O)[C@@H](N)CCC(N)=O)C(C)(C)S)[C@@H](C)O
6.00	6.70	Cc1ccccc1C[C@H](NC(=O)[C@H](Cc1cnc[nH]1)NC(=O)CNC(=O)[C@@H](NC(=O)[C@@H](NC(=O)[C@H](Cc1ccccc1)NC(=O)[C@H](CCCNC(=N)N)NC(=O)[C@@H](N)CCC(N)=O)C(C)(C)S)[C@@H](C)O)C(=O)NCC(=O)NCC(=O)N[C@@H](CC(C)C)C(=O)N[C@@H](Cc1ccc(O)cc1)C(=O)N1CCC[C@H]1C(=O)N[C@@H](CS)C(=O)N[C@@H](CC(N)=O)C(=O)NCC(=O)N1CCC[C@H]1C(=O)O
